# Compound activity as filed in PubChem.
# Rows were chosen to be rich in hits. Some 2.3% of all compounds tested hit in one or more screens of this group.
# STAT3 inh: IL-6 driven STAT3 reporter inhibitors, primary screen, U3A cells, luciferase, luminescence, MLSCN library. IL-6 STAT3-luciferase reporter; host cell line lacks STAT1. AID 862, 2007. hit rate 0.89% among 190,000. inhibition, % at 5.5 µM;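 active = inhibition above the mean inhibition across all screened compounds plus 3 SD, cut at about 44% in these data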;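 also: 0% = DMSO only wells and 100% = 100 µM nifuroxazide control wells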
# TRAIL sens C8: viability loss with TRAIL in NB7+C8 cells, primary screen, TRAIL sensitizer project, cell-based, ATPlite luminescence. inhibition (viability loss, TRAIL sensitization), % at 10 µM. hit rate 1% among 360,000. AID 624354, 2012;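 active = compounds causing at least 50% loss of cell viability in the single-dose screen, relative to plate controls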
# STAT3 activator: IL-6 driven STAT3 reporter potentiators, primary screen, U3A cells, luciferase, luminescence, MLSCN library | IL-6 STAT3-luciferase reporter; 100% = signal with IL-6 EC80 alone | activation (% of control), % at 5.6 µM | hit rate 0.91% among 190,000 | AID 871, 2007;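 active = activation above the screen-wide mean of compound activation plus 3 SD, cut at about 130% in these data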;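 also: 0% = background luminescence of wells with medium and substrate only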
#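 Test system: STAT3-luciferase reporter U3A cells; Detection: reporter luminescence signal; Times: 1 h compound pre-exposure, 6 h IL-6 stimulation, 37 °C; Benchmarks: IL-6-only high control; Also added: IL-6 stimulus at 33 ng/mL final.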
# STAT1 blocker: STAT1 signaling inhibitors, primary screen, cell-based, HTS, luciferase reporter. NIH 3T3 STAT1-luciferase reporter, IFN-gamma, luminescence. hit rate 0.35% among 200,000. inhibition, % at 5.5 µM;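 active = inhibition above a set limit, the mean inhibition across all tested compounds plus 3 SD, cut at about 34% in these data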;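 also: 0% = IFN-gamma with DMSO and 100% = IFN-gamma with 300 µM nifuroxazide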
# PPC-1+TRAIL kill: compounds killing PPC-1 cancer cells with TRAIL present, primary screen, TRAIL potentiator project, ATPLite luminescence, uHTS; hit rate 0.41% among 220,000; PPC-1 cells + TRAIL, ATPLite viability luminescence; cell killing (% activity), % at 4 µM or 5 µM;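 active = cell killing above 50% in the first pass at 4 µM, then a duplicate retest at 5 µM averaging 50% or more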;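 also: plate controls were cells with TRAIL plus DMSO for no effect and medium-only wells lacking cells for full effect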
# HSP90 refold inh: HSP90 inhibitors, primary screen, cell lysate, luminescence | Rabbit reticulocyte lysate, luciferase refolding luminescence, 3 h | inhibition, % at 5.6 µM | hit rate 0.91% among 290,000 | AID 1789, 2009;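 active = inhibition above the screen-wide mean plus 3 SD, computed separately per campaign, cut at about 16% in these data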;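 also: 0% = DMSO wells and 100% = 60 µM geldanamycin wells; inhibitors lower the luminescence because luciferase stays unfolded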
# HSP90 inh confirm: HSP90 inhibitors, confirmation, cell lysate, luminescence. hit rate 64% among 2,300. inhibition, % at 5.9 µM. rabbit reticulocyte lysate, luciferase refolding luminescence, 3 h. AID 1846, 2009. shares compounds with HSP90 refold inh; in the data active = inhibition above about 18%;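 also: 0% = vehicle wells and 100% = reference inhibitor wells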
# FLuc counter: firefly luciferase inhibitors, HSP90 counter-screen, confirmation, artefact control for HSP90 inhibitor project, biochemical, luminescence, triplicate | shares compounds with HSP90 refold inh | purified native firefly luciferase | inhibition, % at 5.9 µM | hit rate 48% among 2,300;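 active = inhibition above the mean inhibition of all tested sample wells plus 3 SD, cut at about 10% in these data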;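 also: 0% = DMSO with luciferase and 100% = wells lacking luciferase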
# Target sequence (P08659 whole entry, looked up): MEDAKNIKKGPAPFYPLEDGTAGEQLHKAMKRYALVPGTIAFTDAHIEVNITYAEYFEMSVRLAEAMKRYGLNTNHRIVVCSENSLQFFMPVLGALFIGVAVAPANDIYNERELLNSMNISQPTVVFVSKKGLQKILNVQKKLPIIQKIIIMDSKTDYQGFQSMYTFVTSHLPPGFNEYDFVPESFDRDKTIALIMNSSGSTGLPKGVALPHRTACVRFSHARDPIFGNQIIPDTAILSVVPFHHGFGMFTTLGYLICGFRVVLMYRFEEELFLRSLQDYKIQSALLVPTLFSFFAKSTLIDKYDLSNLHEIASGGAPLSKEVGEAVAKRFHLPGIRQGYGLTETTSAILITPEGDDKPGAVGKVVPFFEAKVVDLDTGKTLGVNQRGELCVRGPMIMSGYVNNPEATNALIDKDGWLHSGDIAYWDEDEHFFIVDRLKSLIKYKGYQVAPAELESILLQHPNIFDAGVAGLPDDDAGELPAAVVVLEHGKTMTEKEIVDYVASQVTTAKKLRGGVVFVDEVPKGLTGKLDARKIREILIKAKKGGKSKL
# * marks the source's active call; other numbers are inactive results; · = no result shown.
SMILES,STAT3 inh,TRAIL sens C8,STAT3 activator,STAT1 blocker,PPC-1+TRAIL kill,HSP90 refold inh,HSP90 inh confirm,FLuc counter
COc1cc(OC)c(C(=O)O/N=C(\N)c2ccccn2)cc1OC,·,2,·,·,·,-5,·,·
COc1cccc(C(=O)Nc2nnc(C(C)C)s2)c1,36,23,71,-31,14,22*,34*,22*
CC(=O)NCCN=Cc1sc2ccccc2c1O,-4,-1,110,-11,11,20*,3,-8
O=C(O)Cc1ccc(C(=O)c2ccccc2)s1,-6,-9,106,2,12,-4,·,·
COC(=O)c1sccc1NC(=O)c1cccs1,·,-6,·,·,32,0,·,·
O=C(NCCc1ccccc1)C(=O)N/N=C/c1ccc2c(c1)OCO2,1,34,105,0,28,1,·,·
CCOC(=O)c1sc(N/N=C/c2ccc(N(C)C)cc2)nc1C,·,-10,·,·,·,-2,·,·
Cc1c(NC(=O)c2ccccc2N)cccc1C(=O)O,12,-5,92,-17,10,20*,13,-6
CC(NC(=O)c1cc(S(=O)(=O)N2CCOCC2)ccc1F)c1ccc(-n2ccnc2)cc1 (centres undefined),·,11,·,·,·,·,·,·
COCCNC(=O)CCSc1nc(-c2ccc(OC)cc2)cc(C(F)(F)F)n1,8,-6,96,1,-2,0,·,·
Cc1cc(C)c2nc(SCC(=O)Nc3cc(C)on3)c(C#N)cc2c1,·,9,·,·,·,5,·,·
CC(C)(Oc1ccc(Cl)cc1)C(=O)Nc1ccc2oc(=O)ccc2c1,·,4,·,·,·,3,·,·
CCSc1ccc2nnc(-c3ccc(F)cc3)n2n1,27,4,79,4,2,88*,-3,-7
Cc1occc1C(=O)N/N=C/C=C/c1ccc(N(C)C)cc1,·,22,·,·,·,0,·,·
Cc1ccsc1/C=N\NC(=O)c1n[nH]c2c1CCC2,38,44,67,-23,23,20*,48*,43*
Cn1c(CCN2CCCCC2)nc2cc(NC(=O)COc3ccc(Cl)cc3)ccc21,·,4,·,·,·,-4,·,·
O=C(Nc1nc2ccccc2[nH]1)c1cccc(F)c1,·,43,·,·,·,26*,30*,12*
Cc1ccccc1Nc1nc(-c2sc(NC(=O)c3ccccc3)nc2C)cs1,20,·,88,-17,16,59*,30*,-14
O=C(Nc1ccc(NC(=O)c2ccco2)cc1)c1ccc2c(c1)OCCO2,7,6,94,18,-2,1,·,·
COc1cc(/C=C/C(=O)c2ccc([N+](=O)[O-])o2)ccc1O,·,3,·,·,·,·,·,·
Clc1ccc2nc(N3CCCCC3)[nH]c2c1,-4,48,104,-39,29,0,·,·
O=C(Nc1ccc(C(=O)N2CCCC2)cc1)c1cccc(C(F)(F)F)c1,·,10,·,·,·,21*,-8,-13
Oc1c(C=NCc2ccncc2)sc2ccccc12,-28,·,125,-1,5,21*,-2,-23
CCCC(=O)Nc1ccc(Cl)c(-c2nc3ncccc3o2)c1,·,-2,·,·,·,23*,-7,-11
O=C(NCc1ccc(F)cc1)C1CCCN1C(=O)Nc1cccc(F)c1 (centres undefined),·,4,·,·,·,24*,-1,-3
SMILES,STAT3 inh,TRAIL sens C8,STAT3 activator,STAT1 blocker,PPC-1+TRAIL kill,HSP90 refold inh,HSP90 inh confirm,FLuc counter
CCc1cc(=O)oc2cc(OCc3ccc(C(=O)O)o3)ccc12,·,2,·,·,·,27*,33*,-3
COc1ccc(-c2nc3c(n2O)CCc2c-3no[n+]2[O-])cc1,·,-3,·,·,-6,37*,2,-8
CC(C)CN(C(=O)COc1ccc(C(C)(C)C)cc1)C1CCS(=O)(=O)C1 (centres undefined),·,12,·,·,·,·,·,·
Cc1nn(C)c(C)c1/C=N/NC(=O)C(C)(C)Oc1ccc(Cl)cc1,0,-13,97,-8,14,6,·,·
COC(=O)Nc1nnc(Cc2ccc(Cl)cc2)s1,2,16,104,6,-33,-2,·,·
Cn1c2ccccc2c(=O)c2ccc(C#CC3(N)CCCCC3)cc21,·,30,·,·,·,34*,30*,9
CCOc1ccccc1NC(=O)C(=O)N/N=C/c1cc(Br)ccc1O,22,39,85,-3,31,1,·,·
O=C(CCCCl)NC1=NN(c2ccccc2)C(=O)C1,-1,-7,102,2,-19,1,·,·
CCOC(=O)C1(CCOC)CCN(Cc2ccc(C3CCCCO3)s2)CC1 (centres undefined),-6,4,110,1,-1,0,·,·
O=[N+]([O-])c1ccc(-c2ccc(C=Nc3cccc4ccccc34)o2)cc1,-15,-3,114,-6,33,18*,0,-8
COCCNC(=O)C1(C)Cc2c(-c3ccc(NC(C)=O)cc3)ccnc2O1 (centres undefined),·,4,·,·,·,·,·,·
CC(C)Oc1ccc(/C(O)=C2/C(=O)C(=O)N(Cc3cccnc3)C2c2ccco2)cc1 (centres undefined),1,-10,108,-8,-5,20*,3,15*
COc1ccc(C(=O)NCCc2cnc[nH]2)cc1OC,·,-5,·,·,·,0,·,·
Cc1cc(C(=O)Nc2ccc3c(c2)OCCO3)ccc1[N+](=O)[O-],·,24,·,·,·,28*,59*,51*
O=C(Nc1ccc(S(=O)(=O)N2CCCCC2)cc1)C1CCCCC1,·,14,·,·,·,2,·,·
O=C(Nc1nnc(SCC(=O)N2CCCCC2)s1)c1ccc(F)cc1F,·,30,·,·,·,51*,0,-25
c1ccc(-c2noc(-c3ccncc3)n2)nc1,34,25,72,-26,15,18*,18*,-4
Cc1nc(N)sc1-c1csc(Nc2cccc(O)c2)n1,·,-10,·,·,·,31*,-4,-21
COc1ccc(N2CC(C)(C)[C@H](CC(=O)Nc3ccc(Br)cc3)C2=O)cc1,·,6,·,·,·,·,·,·
